Source: ChEMBL document CHEMBL4400578, “Spirocyclic and Bicyclic 8-Nitrobenzothiazinones for Tuberculosis with Improved Physicochemical and Pharmacokinetic Properties” (ACS Med Chem Lett, 2019)
Values after ≈ are worked out from the molar mass of the structure shown.

Legend:
[1] = molecular target: T1, Decaprenylphosphoryl-beta-D-ribose oxidase (Mycobacterium tuberculosis (strain ATCC 25618 / H37Rv)) (UniProt P9WJF1); assay: Inhibition of Mycobacterium tuberculosis H37Rv DprE1 assessed as reduction in bacterial growth measured after 7 to 10 days by broth microdilution method
T1 sequence (whole entry): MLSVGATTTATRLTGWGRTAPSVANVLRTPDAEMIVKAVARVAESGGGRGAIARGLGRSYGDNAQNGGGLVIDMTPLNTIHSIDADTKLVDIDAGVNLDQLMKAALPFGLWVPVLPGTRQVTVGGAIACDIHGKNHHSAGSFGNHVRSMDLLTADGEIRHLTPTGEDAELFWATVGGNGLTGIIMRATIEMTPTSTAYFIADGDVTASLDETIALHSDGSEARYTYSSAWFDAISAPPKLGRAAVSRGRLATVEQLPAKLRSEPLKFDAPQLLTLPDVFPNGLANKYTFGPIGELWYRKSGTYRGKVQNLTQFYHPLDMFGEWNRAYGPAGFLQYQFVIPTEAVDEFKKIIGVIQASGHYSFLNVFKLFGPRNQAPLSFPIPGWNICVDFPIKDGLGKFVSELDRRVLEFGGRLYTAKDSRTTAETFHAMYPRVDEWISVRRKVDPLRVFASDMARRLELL
Summary of the method: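 Whole-cell growth assay of M. tuberculosis H37Rv in 7H9 broth. MIC is taken as the lowest concentration giving complete inhibition of observable growth.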

[2] = Selectivity ratio of MIC90 for inhibition of DprE1-mediated growth of Mycobacterium tuberculosis H37Rv to MIC90 for inhibition of DprE1-mediated growth of Mycobacterium tuberculosis Erdman
[3] = Selectivity ratio of MIC90 for inhibition of DprE1-mediated growth of Mycobacterium tuberculosis H37Rv to MIC90 for inhibition of DprE1-mediated growth of Mycobacterium tuberculosis CDC1551
[4] = Terminal half life in specific pathogen free ICR mouse at 10 mg/kg, po by LC/TSQ-MS analysis; format: ADME, organism-based; settings: in vivo, read-out: beta t1/2 (converted)
Summary of the method: (§1)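 ICR mice dosed once with compound, intravenously at 2 mg/kg or orally at 10 mg/kg. Plasma pharmacokinetic parameters derived per route: AUC, Cmax, clearance, mean residence time, Vd, terminal elimination half-life, and oral bioavailability from the p.o. versus i.v. comparison.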

[5] = Cmax in specific pathogen free ICR mouse at 2 mg/kg, iv by LC/TSQ-MS analysis; format: ADME, organism-based; parameters: dose 2 mg/kg, route intravenous; settings: in vivo; summary of the method: as §1
[6] = Kinetic aqueous solubility of the compound in pH 7.4 phosphate buffer incubated for 4.5 hrs under shaking condition by LC-MS/MS analysis; format: physicochemical; settings: read-out: Kinetic_solubility
Summary of the method: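 Kinetic solubility measured in phosphate-buffered saline at pH 7.4, with compound quantified by LC–MS/MS.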

[7] = AUC in specific pathogen free ICR mouse at 10 mg/kg, po by LC/TSQ-MS analysis; format: ADME, organism-based; settings: in vivo; summary of the method: as §1
[8] = Intrinsic clearance in specific pathogen free ICR mouse at 2 mg/kg, iv by LC/TSQ-MS analysis; format: ADME, organism-based; settings: in vivo
[9] = Half life in […] microsomes at 2.5 uL preincubated for 5 mins followed by NADPH addition and measured by LC-MS/MS analysis; format: ADME, Liver, Microsome
[10] = Cmax in specific pathogen free ICR mouse at 10 mg/kg, po by LC/TSQ-MS analysis; format: ADME, organism-based; parameters: dose 10 mg/kg, route oral; settings: in vivo; summary of the method: as §1
[11] = Protein binding in plasma (unknown origin) measured after 5 hrs by equilibrium dialysis method; format: ADME, cell-free; settings: read-out: PPB (converted)
[12] = AUC in specific pathogen free ICR mouse at 2 mg/kg, iv by LC/TSQ-MS analysis; format: ADME, organism-based; settings: in vivo; summary of the method: as §1
[13] = Intrinsic clearance in mouse liver microsomes at 2.5 uL preincubated for 5 mins followed by NADPH addition and measured by LC-MS/MS analysis; format: ADME, Microsome; settings: read-out: CLH
[14] = Oral bioavailability in specific pathogen free ICR mouse at 10 mg/kg by LC/TSQ-MS analysis; format: ADME, organism-based; settings: in vivo; summary of the method: as §1
[15] = Intrinsic clearance in human liver microsomes at 2.5 uL preincubated for 5 mins followed by NADPH addition and measured by LC-MS/MS analysis; format: ADME, Microsome; settings: read-out: CLH
[16] = Mean residence time in specific pathogen free ICR mouse at 10 mg/kg, po by LC/TSQ-MS analysis; format: ADME, organism-based; settings: in vivo; summary of the method: as §1
[17] = Terminal half life in specific pathogen free ICR mouse at 2 mg/kg, iv by LC/TSQ-MS analysis; format: ADME, organism-based; settings: in vivo, read-out: beta t1/2 (converted); summary of the method: as §1
[18] = Half life in mouse liver microsomes at 2.5 uL preincubated for 5 mins followed by NADPH addition and measured by LC-MS/MS analysis; format: ADME, Microsome
[19] = Mean residence time in specific pathogen free ICR mouse at 2 mg/kg, iv by LC/TSQ-MS analysis; format: ADME, organism-based; settings: in vivo; summary of the method: as §1
[20] = Volume of distribution in specific pathogen free ICR mouse at 2 mg/kg, iv by LC/TSQ-MS analysis; format: ADME, organism-based; settings: in vivo; summary of the method: as §1
[21] = Stability of the compound in plasma (unknown origin); format: ADME, cell-free
[22] = Ratio of test compound kinetic aqueous solubility to PBTZ169 kinetic aqueous solubility; format: physicochemical; settings: buffer

Row | Compound | MIC [1] | Selectivity ratio [2] | Selectivity ratio [3] | solubility kinetic at 4.5 h [6] | half-life [9] | fraction unbound at 5 h [11] | microsomal CLint [13] | microsomal CLint [15] | half-life [18] | Stability [21] | also measured
1 | O=c1nc(N2CCC3(CC2)CN(CC2CCCCC2)C3)sc2c([N+](=O)[O-])cc(C(F)(F)F)cc12 | 0.512 µM (≈ 0.254 µg/mL) | < 4 | < 4 |  |  |  |  |  |  |  | 
2 | O=c1nc(N2C[C@@H]3[C@H](C2)[C@H]3NCC2CCCCC2)sc2c([N+](=O)[O-])cc(C(F)(F)F)cc12 | 0.032 µM (≈ 0.015 µg/mL) | < 4 | < 4 | 4.8 µg/mL (≈ 10.2 µM) | 76.6 min | 0.005 | 10.6 µL/min/mg | 9.05 µL/min/mg | 65.2 min | 91.4% | half-life [4]: 131 min; Cmax [5]: 483 ng/mL; AUC [7]: 791 ng·h/mL; CL [8]: 58.2 mL/min/kg; Cmax [10]: 195 ng/mL; AUC [12]: 576 ng·h/mL; bioavailability [14]: 27.4%; MRT [16]: 185 min; half-life [17]: 152 min; MRT [19]: 134 min; Vd [20]: 12.8 L/kg
3 | O=c1nc(N2CCC3(CCN(CC4CCCCC4)C3)CC2)sc2c([N+](=O)[O-])cc(C(F)(F)F)cc12 | 0.128 µM (≈ 0.0654 µg/mL) | < 4 | < 4 |  |  |  |  |  |  |  | 
4 | O=c1nc(N2CC3CCC2CN3CC2CCCCC2)sc2c([N+](=O)[O-])cc(C(F)(F)F)cc12 (stereo unspecified) | 0.032 µM (≈ 0.0154 µg/mL) | < 4 | < 4 | < 0.029 µg/mL | 30.6 min | 0.001 | 25.4 µL/min/mg | 22.7 µL/min/mg | 27.3 min | 102% | 
5 | O=c1nc(N2C[C@H]3C[C@@H](C2)N3CC2CCCCC2)sc2c([N+](=O)[O-])cc(C(F)(F)F)cc12 | 0.128 µM (≈ 0.06 µg/mL) | < 4 | < 4 |  |  |  |  |  |  |  | 
6 | O=c1nc(N2CC3(CCN(CC4CCCCC4)CC3)C2)sc2c([N+](=O)[O-])cc(C(F)(F)F)cc12 | 1.02 µM (≈ 0.508 µg/mL) | < 4 | < 4 |  |  |  |  |  |  |  | 
7 | O=c1nc(N2CCC3(CC2)CC3)sc2c([N+](=O)[O-])cc(C(F)(F)F)cc12 | 0.016 µM (≈ 0.00617 µg/mL) | < 4 | < 4 | 0.3 µg/mL (≈ 0.778 µM) | 43 min | 0.006 | 83.3 µL/min/mg | 16.1 µL/min/mg | 8.33 min | 93.3% | 
8 | O=c1nc(N2CCCC3(CCCCN3CC3CCCCC3)C2)sc2c([N+](=O)[O-])cc(C(F)(F)F)cc12 (stereo unspecified) | 1.02 µM (≈ 0.537 µg/mL) | < 4 | < 4 |  |  |  |  |  |  |  | 
9 | O=c1nc(N2C[C@H]3C[C@@H]2CN3CC2CCCCC2)sc2c([N+](=O)[O-])cc(C(F)(F)F)cc12 | 0.064 µM (≈ 0.03 µg/mL) | < 4 | < 4 | 14.6 µg/mL (≈ 31.2 µM) | 26.6 min | 0.004 | 98.4 µL/min/mg | 26.1 µL/min/mg | 7.05 min | 81.9% | Ratio [22]: 1600
10 | O=c1nc(N2CCC3(CCN(CC4CCCCC4)C3)C2)sc2c([N+](=O)[O-])cc(C(F)(F)F)cc12 (stereo unspecified) | 0.256 µM (≈ 0.127 µg/mL) | < 4 | < 4 |  |  |  |  |  |  |  | 
11 | O=c1nc(N2CCN(CC3CCCCC3)CC2)sc2c([N+](=O)[O-])cc(C(F)(F)F)cc12 [MACOZINONE] | 0.002 µM (≈ 0.000913 µg/mL) | < 4 | < 4 | < 0.01 µg/mL | 43 min | 0.001 | 20.1 µL/min/mg | 16.5 µL/min/mg | 34.4 min | 88.7% | 
12 | O=c1nc(N2CC3(CN(CC4CCCCC4)C3)C2)sc2c([N+](=O)[O-])cc(C(F)(F)F)cc12 | 0.256 µM (≈ 0.12 µg/mL) | < 4 | < 4 |  |  |  |  |  |  |  | 
13 | O=c1nc(N2[C@@H]3C[C@H]2CN(CC2CCCCC2)C3)sc2c([N+](=O)[O-])cc(C(F)(F)F)cc12 | 0.128 µM (≈ 0.06 µg/mL) | < 4 | < 4 |  |  |  |  |  |  |  | 
